In ChEMBL document CHEMBL2390889, “Synthesis and anticancer activity of acyl thioureas bearing pyrazole moiety” (2013) one finds viability data, which are given here for eleven compounds.

Holding throughout (type): functional
For assay [1], the system named is HepG2. Nature of the assay: Anticancer activity against human HepG2 cells assessed as viable cells at 10^-5 M after 48 hrs by XTT assay relative to control. The conditions noted are these: HepG2, 48 h, read-out: Activity. The essentials: (§1)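 DLD-1, HepG2 and Jurkat cells were grown in low-glucose DMEM with 10% FBS, 1% L-glutamine, 100 IU/mL penicillin and streptomycin at 37 °C under 5% CO2. They were seeded at 10 × 10^4 cells/well and treated with a 10-fold dilution series from 10^-4 to 10^-8 M for 24 or 48 h. XTT was then added, absorbance read at 450 nm after 4 h, and viability expressed as % of untreated control (set to 100%).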
(In general: Tetrazolium assays rely on reduction of a dye to a coloured formazan, in cell work by metabolically active cells.)

The subject of assay [2] is HepG2. Nature of the assay: Anticancer activity against human HepG2 cells assessed as viable cells at 10^-4 M after 48 hrs by XTT assay relative to control. The conditions noted are these: HepG2, 48 h, read-out: Activity. The essentials: as §1
Assay [3] deals with DLD-1. Nature of the assay: Anticancer activity against human DLD1 cells assessed as viable cells at 10^-5 M after 48 hrs by XTT assay relative to control. Conditions: DLD-1, 48 h, read-out: Activity. The method in brief:
as §1

Assay [4] has as its system DLD-1. Kind of assay: Anticancer activity against human DLD1 cells assessed as viable cells at 10^-4 M after 48 hrs by XTT assay relative to control. The conditions noted are these: DLD-1, 48 h, read-out: Activity. The method in brief:
as §1

Assay [5] concerns Jurkat. Nature of the assay: Anticancer activity against human Jurkat cells assessed as viable cells at 10^-5 M after 48 hrs by XTT assay relative to control. Conditions: read-out: Activity. The method in brief:
as §1

The subject of assay [6] is Jurkat. Kind of assay: Anticancer activity against human Jurkat cells assessed as viable cells at 10^-4 M after 48 hrs by XTT assay relative to control. The conditions noted are these: read-out: Activity. The essentials:
as §1

Assay [7] has as its system HepG2. Kind of assay: Anticancer activity against human HepG2 cells assessed as viable cells at 10^-5 M after 24 hrs by XTT assay relative to control. The conditions noted are these: HepG2, 24 h, read-out: Activity. The method in brief:
as §1

For assay [8], the system named is HepG2. Nature of the assay: Anticancer activity against human HepG2 cells assessed as viable cells at 10^-4 M after 24 hrs by XTT assay relative to control. Conditions: HepG2, 24 h, read-out: Activity. The method in brief:
as §1

The test system of assay [9] is DLD-1. Nature of the assay: Anticancer activity against human DLD1 cells assessed as viable cells at 10^-4 M after 24 hrs by XTT assay relative to control. The conditions noted are these: DLD-1, 24 h, read-out: Activity. The essentials: as §1
In assay [10] the test system is DLD-1. Kind of assay: Anticancer activity against human DLD1 cells assessed as viable cells at 10^-5 M after 24 hrs by XTT assay relative to control. Conditions: DLD-1, 24 h, read-out: Activity. The essentials: as §1
Assay [11] deals with Jurkat. Nature of the assay: Anticancer activity against human Jurkat cells assessed as viable cells at 10^-5 M after 24 hrs by XTT assay relative to control. The conditions noted are these: read-out: Activity. The essentials: as §1
In assay [12] the test system is Jurkat. Kind of assay: Anticancer activity against human Jurkat cells assessed as viable cells at 10^-4 M after 24 hrs by XTT assay relative to control. The conditions noted are these: read-out: Activity. The essentials: as §1

Regarding `Cc1ccc(NC(=S)NC(=O)c2nn(-c3ccccc3)c(-c3ccccc3)c2C(=O)c2ccccc2)cc1`, the viability at 10 µM in assay [1] was found to be 27.7%; in [3] it was 48.5%; in assay [5], 14.2%; in assay [7], 51.6%; in assay [10], 65.1%; in [11], 50.3%. Besides, the viability at 100 µM in assay [2] came to 25.9%; in assay [4] it was 40.2%; in [6], 12.5%; in [8] it was 49.2%; in [9], 57.1%; in assay [12] it was 30%.
Regarding `Cc1ccccc1NC(=S)NC(=O)c1nn(-c2ccccc2)c(-c2ccccc2)c1C(=O)c1ccccc1`, the viability at 10 µM was determined as 22.8% in assay [1]; 45.6% in assay [3]; 51.2% in assay [5]; 33.3% in [7]; 63.2% in assay [10]; 100% in assay [11]. Further, the viability at 100 µM came out at 20.8% in assay [2]; 41.3% in assay [4]; 76.6% in assay [6]; 29.1% in assay [8]; 55.3% in [9]; 100% in assay [12].
For the compound `COc1ccc(NC(=S)NC(=O)c2nn(-c3ccccc3)c(-c3ccccc3)c2C(=O)c2ccccc2)cc1`, the viability at 10 µM in assay [1] amounted to 27.9%; in assay [3] it was 68.2%; in assay [5], 87.5%; in [7] it was 42%; in [10], 80.5%; in [11], 37.8%. Moreover, the viability at 100 µM in [2] was determined as 22.6%; in assay [4] it was 62.1%; in assay [6], 8.98%; in assay [8] it was 36.5%; in assay [9] it was 71.2%; in assay [12] it was 31.1%.
`O=C(NC(=S)Nc1ccc(F)cc1)c1nn(-c2ccccc2)c(-c2ccccc2)c1C(=O)c1ccccc1`: the viability at 10 µM in [1] worked out at 30.1%; in assay [3], 60.2%; in [5] it was 47.8%; in [7], 54.2%; in assay [10] it was 75.1%; in assay [11], 100%. The viability at 100 µM was determined as 23.6% in assay [2]; 51.5% in assay [4]; 67.6% in assay [6]; 50.1% in assay [8]; 62.5% in [9]; 100% in [12].
In the case of `O=C(NC(=S)Nc1ccc(Cl)cc1)c1nn(-c2ccccc2)c(-c2ccccc2)c1C(=O)c1ccccc1`, the viability at 10 µM was 24.9% in assay [1]; 55.2% in [3]; 90% in assay [5]; 53.7% in assay [7]; 73.3% in assay [10]; 56.3% in [11]. In addition, the viability at 100 µM was found to be 24.8% in assay [2]; 49.2% in assay [4]; 24.2% in [6]; 49.5% in assay [8]; 60.5% in [9]; 57.3% in [12].
With `O=C(NC(=S)Nc1ccc(Br)cc1)c1nn(-c2ccccc2)c(-c2ccccc2)c1C(=O)c1ccccc1`, the viability at 10 µM in assay [1] was 27.8%; in assay [3], 62.5%; in assay [5], 87.5%; in [7], 51.5%; in assay [10], 78.1%; in assay [11], 100%. The viability at 100 µM in assay [2] was 27.2%; in [4], 50.1%; in assay [6], 40.1%; in assay [8], 55.2%; in assay [9], 65.2%; in assay [12], 78.1%.
As for `O=C(NC(=S)Nc1cccc2ccccc12)c1nn(-c2ccccc2)c(-c2ccccc2)c1C(=O)c1ccccc1`, the viability at 10 µM in assay [1] turned out to be 51.2%; in assay [3], 75.5%; in assay [5] it was 14.5%; in [7], 85.5%; in [10], 82.2%; in assay [11], 46%. For the same compound, the viability at 100 µM in assay [2] came to 49.9%; in assay [4], 70.6%; in assay [6], 8.24%; in [8], 78.7%; in assay [9] it was 74.2%; in assay [12], 36.4%.
In the case of `NC(=O)c1ccc(NC(=S)NC(=O)c2nn(-c3ccccc3)c(-c3ccccc3)c2C(=O)c2ccccc2)cc1`, the viability at 10 µM in [1] came to 27.3%; in assay [3] it was 95.2%; in assay [5], 66.3%; in assay [7], 44.2%; in [10], 100%; in assay [11], 100%. The viability at 100 µM worked out at 22.9% in assay [2]; 96.6% in assay [4]; 39.2% in [6]; 38.1% in [8]; 100% in assay [9]; 100% in assay [12].
Take `O=C(NC(=S)NCc1ccccc1)c1nn(-c2ccccc2)c(-c2ccccc2)c1C(=O)c1ccccc1`: the viability at 10 µM in [1] amounted to 40.6%; in assay [3] it was 65.5%; in [5] it was 23.1%; in [7] it was 56.4%; in assay [10], 75.2%; in assay [11], 34.7%. Moreover, the viability at 100 µM in [2] was found to be 39.8%; in assay [4], 55.9%; in assay [6], 17.9%; in assay [8], 49.2%; in [9], 64.2%; in [12], 36.6%.
For the compound `O=C(NC(=S)Nc1ncccn1)c1nn(-c2ccccc2)c(-c2ccccc2)c1C(=O)c1ccccc1`, the viability at 10 µM in assay [1] turned out to be 31.2%; in [3], 81.4%; in assay [5], 28%; in assay [7] it was 51.1%; in assay [10] it was 88.5%; in [11], 100%. Moreover, the viability at 100 µM worked out at 28.8% in [2]; 75.5% in assay [4]; 23.4% in [6]; 44.3% in assay [8]; 80.4% in [9]; 86.2% in assay [12].
In the case of `O=C(NC(=S)Nc1ccccc1)c1nn(-c2ccccc2)c(-c2ccccc2)c1C(=O)c1ccccc1`, the viability at 10 µM stood at 23.7% in assay [1]; 55.4% in [3]; 67.6% in assay [5]; 42.1% in [7]; 75.5% in assay [10]; 30% in [11]. Besides, the viability at 100 µM in [2] is 21.8%; in [4] it was 60.6%; in assay [6], 6%; in assay [8], 38.2%; in assay [9], 71.3%; in assay [12] it was 23.3%.
